In ChEMBL document CHEMBL5058577, “EUbOPEN Chemogenomics Library 2 (Multiplex)” (2022):

Test system: Fibroblast
Experiment: Multiplex assay against human fibroblast
Assay type: toxicity, cell-based
Method in brief: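 Per cents of healthy-nucleus cells form the tubulin, mitochondrial-mass and membrane-permeability phenotype values. Live cells were stained at seeding with Hoechst33342, BioTracker Green Microtubule Cytoskeleton Dye, MitoTracker Red and Annexin V Alexa Fluor 680. After compound addition they were imaged on a CQ1 microscope at 37°C and 5% CO2, and CellPathfinder machine-learning gating split them into Hoechst high-intensity objects or normal cells, normal cells into healthy, pyknosed or fragmented nuclei, and pyknosed cells into mitotic or apoptotic.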

[1] = 12 h, 1 µM, compound concentration 1 uM, replicate 1
[2] = 12 h, 1 µM, compound concentration 1 uM, replicate 2
[3] = 12 h, 10 µM, compound concentration 10 uM, replicate 1
[4] = 12 h, 10 µM, compound concentration 10 uM, replicate 2
[5] = 24 h, 1 µM, compound concentration 1 uM, replicate 1
[6] = 24 h, 1 µM, compound concentration 1 uM, replicate 2
[7] = 24 h, 10 µM, compound concentration 10 uM, replicate 1
[8] = 24 h, 10 µM, compound concentration 10 uM, replicate 2
[9] = 48 h, 1 µM, compound concentration 1 uM, replicate 1
[10] = 48 h, 1 µM, compound concentration 1 uM, replicate 2
[11] = 48 h, 10 µM, compound concentration 10 uM, replicate 1
[12] = 48 h, 10 µM, compound concentration 10 uM, replicate 2

CCOc1c2c(c(OCC)c3ncccc13)CN(c1ccc(CS(=O)(=O)NC(=O)Cc3ccccc3OC)cc1C)C2=O
Population Apoptotic (%) [1]: 44% | Population Fragmented Nuclei (%) [1]: 15% | Population Healthy Nuclei (%) [1]: 68% | Population Hoechst High Intensity Objects (%) [1]: 0% | Population Membrane Permeable-Phenotype (%) [1]: 1% | Population Mitochondria Different-Phenotype (%) [1]: 3% | Population Mitotic Cells (%) [1]: 55% | Population Normal (%) [1]: 99% | Population Pyknosed Nuclei (%) [1]: 15% | Population Tubulin-Different-Phenotype (%) [1]: 23% | Total Cell Count [1]: 120 | Population Apoptotic (%) [2]: 38% | Population Fragmented Nuclei (%) [2]: 37% | Population Healthy Nuclei (%) [2]: 42% | Population Hoechst High Intensity Objects (%) [2]: 4% | Population Membrane Permeable-Phenotype (%) [2]: 8% | Population Mitochondria Different-Phenotype (%) [2]: 2% | Population Mitotic Cells (%) [2]: 61% | Population Normal (%) [2]: 95% | Population Pyknosed Nuclei (%) [2]: 19% | Population Tubulin-Different-Phenotype (%) [2]: 62% | Total Cell Count [2]: 111 | Population Apoptotic (%) [3]: 35% | Population Fragmented Nuclei (%) [3]: 15% | Population Healthy Nuclei (%) [3]: 63% | Population Hoechst High Intensity Objects (%) [3]: 1% | Population Membrane Permeable-Phenotype (%) [3]: 1% | Population Mitochondria Different-Phenotype (%) [3]: 6% | Population Mitotic Cells (%) [3]: 64% | Population Normal (%) [3]: 98% | Population Pyknosed Nuclei (%) [3]: 21% | Population Tubulin-Different-Phenotype (%) [3]: 27% | Total Cell Count [3]: 161 | Population Apoptotic (%) [4]: 21% | Population Fragmented Nuclei (%) [4]: 19% | Population Healthy Nuclei (%) [4]: 50% | Population Hoechst High Intensity Objects (%) [4]: 3% | Population Membrane Permeable-Phenotype (%) [4]: 7% | Population Mitochondria Different-Phenotype (%) [4]: 8% | Population Mitotic Cells (%) [4]: 78% | Population Normal (%) [4]: 96% | Population Pyknosed Nuclei (%) [4]: 29% | Population Tubulin-Different-Phenotype (%) [4]: 54% | Total Cell Count [4]: 146 | Population Apoptotic (%) [5]: 56% | Population Fragmented Nuclei (%) [5]: 13% | Population Healthy Nuclei (%) [5]: 67% | Population Hoechst High Intensity Objects (%) [5]: 3% | Population Membrane Permeable-Phenotype (%) [5]: 2% | Population Mitochondria Different-Phenotype (%) [5]: 3% | Population Mitotic Cells (%) [5]: 43% | Population Normal (%) [5]: 96% | Population Pyknosed Nuclei (%) [5]: 18% | Population Tubulin-Different-Phenotype (%) [5]: 23% | Total Cell Count [5]: 127 | Population Apoptotic (%) [6]: 46% | Population Fragmented Nuclei (%) [6]: 37% | Population Healthy Nuclei (%) [6]: 32% | Population Hoechst High Intensity Objects (%) [6]: 2% | Population Membrane Permeable-Phenotype (%) [6]: 18% | Population Mitotic Cells (%) [6]: 53% | Population Normal (%) [6]: 97% | Population Pyknosed Nuclei (%) [6]: 29% | Population Tubulin-Different-Phenotype (%) [6]: 69% | Total Cell Count [6]: 104 | Population Apoptotic (%) [7]: 42% | Population Fragmented Nuclei (%) [7]: 17% | Population Healthy Nuclei (%) [7]: 66% | Population Hoechst High Intensity Objects (%) [7]: 3% | Population Membrane Permeable-Phenotype (%) [7]: 1% | Population Mitochondria Different-Phenotype (%) [7]: 2% | Population Mitotic Cells (%) [7]: 57% | Population Normal (%) [7]: 96% | Population Pyknosed Nuclei (%) [7]: 15% | Population Tubulin-Different-Phenotype (%) [7]: 19% | Total Cell Count [7]: 171 | Population Fragmented Nuclei (%) [8]: 25% | Population Healthy Nuclei (%) [8]: 49% | Population Hoechst High Intensity Objects (%) [8]: 4% | Population Membrane Permeable-Phenotype (%) [8]: 5% | Population Normal (%) [8]: 95% | Population Pyknosed Nuclei (%) [8]: 25% | Population Tubulin-Different-Phenotype (%) [8]: 50% | Total Cell Count [8]: 142 | Population Apoptotic (%) [9]: 57% | Population Fragmented Nuclei (%) [9]: 18% | Population Healthy Nuclei (%) [9]: 66% | Population Hoechst High Intensity Objects (%) [9]: 3% | Population Membrane Permeable-Phenotype (%) [9]: 1% | Population Mitochondria Different-Phenotype (%) [9]: 3% | Population Mitotic Cells (%) [9]: 42% | Population Normal (%) [9]: 96% | Population Pyknosed Nuclei (%) [9]: 15% | Population Tubulin-Different-Phenotype (%) [9]: 26% | Total Cell Count [9]: 128 | Population Apoptotic (%) [10]: 66% | Population Fragmented Nuclei (%) [10]: 47% | Population Healthy Nuclei (%) [10]: 40% | Population Hoechst High Intensity Objects (%) [10]: 5% | Population Membrane Permeable-Phenotype (%) [10]: 5% | Population Mitochondria Different-Phenotype (%) [10]: 7% | Population Mitotic Cells (%) [10]: 33% | Population Normal (%) [10]: 94% | Population Pyknosed Nuclei (%) [10]: 12% | Population Tubulin-Different-Phenotype (%) [10]: 72% | Total Cell Count [10]: 105 | Population Apoptotic (%) [11]: 71% | Population Fragmented Nuclei (%) [11]: 16% | Population Healthy Nuclei (%) [11]: 63% | Population Hoechst High Intensity Objects (%) [11]: 7% | Population Membrane Permeable-Phenotype (%) [11]: 1% | Population Mitochondria Different-Phenotype (%) [11]: 2% | Population Mitotic Cells (%) [11]: 28% | Population Normal (%) [11]: 92% | Population Pyknosed Nuclei (%) [11]: 20% | Population Tubulin-Different-Phenotype (%) [11]: 20% | Total Cell Count [11]: 171 | Population Apoptotic (%) [12]: 29% | Population Fragmented Nuclei (%) [12]: 34% | Population Healthy Nuclei (%) [12]: 45% | Population Hoechst High Intensity Objects (%) [12]: 9% | Population Membrane Permeable-Phenotype (%) [12]: 7% | Population Mitochondria Different-Phenotype (%) [12]: 5% | Population Mitotic Cells (%) [12]: 70% | Population Normal (%) [12]: 90% | Population Tubulin-Different-Phenotype (%) [12]: 51% | Total Cell Count [12]: 131
